# How the values were obtained:
# Assay type in all cases: functional
# HL-60(TB) = assay: Growth inhibition of human HL-60(TB) cells after 48 hrs by sulforhodamine B assay; conditions: HL-60, 48 h; for TGI: read-out: pTGI (converted)
# Procedure, shortened: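 Tested only on compounds active in a three-line prescreen, in the NCI 60-human-tumour-cell-line panel over a 5-log dose range. Values come from dose–response curves as log10 molar GI50, the concentration inhibiting 50% net cell growth. Log10 TGI (total growth inhibition) and log10 LC50 (50% net cell death) were derived too. Mean graph midpoints include insensitive lines at the highest concentration tested.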
# K562 = assay: Growth inhibition of human K562 cells after 48 hrs by sulforhodamine B assay; conditions: K562, 48 h; for TGI: read-out: pTGI (converted)
# Procedure, shortened: (§1)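 NCI 60-human-tumor-cell-line panel, with compounds tested over a 5-log dose range. Values are taken from dose-response curves as log10 molar concentrations: GI50 is 50% net growth inhibition, TGI is total growth inhibition, and LC50 is 50% net cell death.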
# SR = assay: Growth inhibition of human SR cells after 48 hrs by sulforhodamine B assay; conditions: for TGI: read-out: pTGI (converted)
# Procedure, shortened: (§2)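 Run in the NCI 60-human-tumour-cell-line panel, tested over a 5-log dose range. Dose–response curves gave three values per cell line, each as a log10 molar concentration: GI50 (50% inhibition of net cell growth), TGI (total inhibition of net growth) and LC50 (50% net cell death). The mean graph midpoint is the arithmetic mean over all lines, with insensitive lines entered at the highest concentration tested.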
# MOLT-4 = assay: Growth inhibition of human MOLT4 cells after 48 hrs by sulforhodamine B assay; conditions: MOLT-4, 48 h; for TGI: read-out: pTGI (converted); procedure, shortened: as §1
# EKVX = assay: Growth inhibition of human EKVX cells after 48 hrs by sulforhodamine B assay; conditions: for TGI: read-out: pTGI (converted); procedure, shortened: as §1
# HOP-62 = assay: Growth inhibition of human HOP62 cells after 48 hrs by sulforhodamine B assay; conditions: HOP-62, 48 h; for TGI: read-out: pTGI (converted); procedure, shortened: as §1
# HOP-92 = assay: Growth inhibition of human HOP92 cells after 48 hrs by sulforhodamine B assay; conditions: HOP-92, 48 h; for TGI: read-out: pTGI (converted); procedure, shortened: as §1
# NCI-H322M = assay: Growth inhibition of human NCI-H322M cells after 48 hrs by sulforhodamine B assay; conditions: for TGI: read-out: pTGI (converted); procedure, shortened: as §1
# NCI-H522 = assay: Growth inhibition of human NCI-H522 cells after 48 hrs by sulforhodamine B assay; conditions: NCI-H522, 48 h; for TGI: read-out: pTGI (converted); procedure, shortened: as §1
# HCT-15 = assay: Growth inhibition of human HCT15 cells after 48 hrs by sulforhodamine B assay; conditions: HCT-15, 48 h; for TGI: read-out: pTGI (converted); procedure, shortened: as §1
# HT-29 = assay: Growth inhibition of human HT-29 cells after 48 hrs by sulforhodamine B assay; conditions: HT-29, 48 h; for TGI: read-out: pTGI (converted); procedure, shortened: as §1
# KM12 = assay: Growth inhibition of human KM12 cells after 48 hrs by sulforhodamine B assay; conditions: KM12, 48 h; for TGI: read-out: pTGI (converted); procedure, shortened: as §1
# SF-539 = assay: Growth inhibition of human SF539 cells after 48 hrs by sulforhodamine B assay; conditions: SF-539, 48 h; for TGI: read-out: pTGI (converted); procedure, shortened: as §1
# SNB-75 = assay: Growth inhibition of human SNB75 cells after 48 hrs by sulforhodamine B assay; conditions: SNB-75, 48 h; for TGI: read-out: pTGI (converted); procedure, shortened: as §2
# LOX IMVI = assay: Growth inhibition of human LOXIMVI cells after 48 hrs by sulforhodamine B assay; conditions: for TGI: read-out: pTGI (converted); procedure, shortened: as §1
# SK-MEL-2 = assay: Growth inhibition of human SK-MEL-2 cells after 48 hrs by sulforhodamine B assay; conditions: SK-MEL-2, 48 h; for CC50: read-out: pLC50 (the source's name) (converted); for TGI: read-out: pTGI (converted); procedure, shortened: as §1
# OVCAR-3 = assay: Growth inhibition of human OVCAR-3 cells after 48 hrs by sulforhodamine B assay; conditions: OVCAR-3, 48 h; for CC50: read-out: pLC50 (the source's name) (converted); for TGI: read-out: pTGI (converted); procedure, shortened: as §1
# OVCAR-5 = assay: Growth inhibition of human OVCAR5 cells after 48 hrs by sulforhodamine B assay; conditions: OVCAR-5, 48 h; for CC50: read-out: pLC50 (the source's name) (converted); for TGI: read-out: pTGI (converted); procedure, shortened: as §1
# 786-0 = assay: Growth inhibition of human 786-0 cells after 48 hrs by sulforhodamine B assay; conditions: 786-0, 48 h; for CC50: read-out: pLC50 (the source's name) (converted); for TGI: read-out: pTGI (converted); procedure, shortened: as §1
# A498 = assay: Growth inhibition of human A498 cells after 48 hrs by sulforhodamine B assay; conditions: A498, 48 h; procedure, shortened: as §1
# ACHN = assay: Growth inhibition of human ACHN cells after 48 hrs by sulforhodamine B assay; conditions: for CC50: read-out: pLC50 (the source's name) (converted); for TGI: read-out: pTGI (converted)
# CAKI-1 = assay: Growth inhibition of human Caki1 cells after 48 hrs by sulforhodamine B assay; conditions: CAKI-1, 48 h; for CC50: read-out: pLC50 (the source's name) (converted); for TGI: read-out: pTGI (converted); procedure, shortened: as §1
# SN12C = assay: Growth inhibition of human SN12C cells after 48 hrs by sulforhodamine B assay; procedure, shortened: as §2
# UO-31 = assay: Growth inhibition of human UO31 cells after 48 hrs by sulforhodamine B assay; conditions: UO-31, 48 h; for CC50: read-out: pLC50 (the source's name) (converted); for TGI: read-out: pTGI (converted); procedure, shortened: as §2
# NCI/ADR-RES = assay: Growth inhibition of human NCI/ADR-RES cells after 48 hrs by sulforhodamine B assay; conditions: for CC50: read-out: pLC50 (the source's name) (converted); for TGI: read-out: pTGI (converted); procedure, shortened: as §1
# [1] = Growth inhibition of human Hs 578T cells after 48 hrs by sulforhodamine B assay; conditions: for CC50: read-out: pLC50 (the source's name) (converted); for TGI: read-out: pTGI (converted); procedure, shortened: as §1
# BT-549 = assay: Growth inhibition of human BT549 cells after 48 hrs by sulforhodamine B assay; conditions: BT-549, 48 h; for CC50: read-out: pLC50 (the source's name) (converted); for TGI: read-out: pTGI (converted); procedure, shortened: as §1
# [2] = read-out: pLC50 (the source's name) (converted)
smiles,measurement,setting,value
Nc1cc(N)c2nc(-c3ccccc3)c(NCc3ccc(F)cc3)nc2c1,GI50,HL-60(TB),3.89 µM
same,LC50,HL-60(TB),> 100 µM
same,TGI,HL-60(TB),> 100 µM
same,GI50,K562,4.37 µM
same,LC50,K562,> 100 µM
same,TGI,K562,> 100 µM
same,GI50,SR,4.07 µM
same,LC50 (concentration giving 50% net cell death),SR,> 100 µM
same,TGI,SR,> 100 µM
same,GI50,MOLT-4,> 100 µM
same,LC50,MOLT-4,> 100 µM
same,TGI,MOLT-4,> 100 µM
same,GI50,EKVX,1.91 µM
same,LC50 (50% net cell kill),EKVX,8.71 µM
same,TGI,EKVX,4.07 µM
same,GI50,HOP-62,38.9 µM
same,LC50,HOP-62,> 100 µM
same,TGI,HOP-62,> 100 µM
same,GI50,HOP-92,3.31 µM
same,LC50 (50% net cell death),HOP-92,> 100 µM
same,TGI,HOP-92,6.92 µM
same,GI50,NCI-H322M,3.47 µM
same,LC50,NCI-H322M,40.7 µM
same,TGI,NCI-H322M,11.5 µM
same,GI50,NCI-H522,> 100 µM
same,LC50,NCI-H522,> 100 µM
same,TGI,NCI-H522,> 100 µM
same,GI50,HCT-15,3.31 µM
same,LC50,HCT-15,> 100 µM
same,TGI,HCT-15,19.1 µM
same,GI50,HT-29,3.16 µM
same,LC50,HT-29,> 100 µM
same,TGI,HT-29,12.6 µM
same,GI50,KM12,2.82 µM
same,LC50 (50% net cell kill),KM12,> 100 µM
same,TGI,KM12,7.41 µM
same,GI50,SF-539,1.82 µM
same,LC50,SF-539,6.92 µM
same,TGI,SF-539,3.55 µM
same,GI50,SNB-75,2.14 µM
same,LC50,SNB-75,> 100 µM
same,TGI,SNB-75,5.01 µM
same,GI50,LOX IMVI,1.51 µM
same,LC50,LOX IMVI,6.61 µM
same,TGI,LOX IMVI,3.16 µM
same,GI50,SK-MEL-2,5.25 µM
same,CC50,SK-MEL-2,> 100 µM
same,TGI,SK-MEL-2,> 100 µM
same,GI50,OVCAR-3,2.4 µM
same,CC50,OVCAR-3,> 100 µM
same,TGI,OVCAR-3,6.46 µM
same,GI50,OVCAR-5,2.63 µM
same,CC50,OVCAR-5,> 100 µM
same,TGI,OVCAR-5,7.59 µM
same,GI50,786-0,23.4 µM
same,CC50,786-0,> 100 µM
same,TGI,786-0,61.7 µM
same,GI50,A498,17 µM
same,CC50,A498; [2],57.5 µM
same,TGI,A498; read-out: pTGI (converted),30.9 µM
same,GI50,ACHN,1.7 µM
same,CC50,ACHN,5.62 µM
same,TGI,ACHN,3.09 µM
same,GI50,CAKI-1,15.1 µM
same,CC50,CAKI-1,89.1 µM
same,TGI,CAKI-1,37.2 µM
same,GI50,SN12C,7.59 µM
same,CC50,SN12C; [2],64.6 µM
same,TGI,SN12C; read-out: pTGI (converted),23.4 µM
same,GI50,UO-31,3.8 µM
same,CC50,UO-31,> 100 µM
same,TGI,UO-31,> 100 µM
same,GI50,NCI/ADR-RES,2.45 µM
same,CC50,NCI/ADR-RES,28.2 µM
same,TGI,NCI/ADR-RES,5.75 µM
same,GI50,[1],4.9 µM
same,CC50,[1],> 100 µM
same,TGI,[1],> 100 µM
same,GI50,BT-549,1.7 µM
same,CC50,BT-549,6.31 µM
same,TGI,BT-549,3.24 µM
Nc1cc(N)c2nc(-c3ccccc3)c(Oc3ccc(F)cc3)nc2c1,GI50,HL-60(TB),18.6 µM
same,LC50,HL-60(TB),> 100 µM
same,TGI,HL-60(TB),64.6 µM
same,GI50,K562,11 µM
same,LC50,K562,> 100 µM
same,TGI,K562,> 100 µM
same,GI50,SR,8.13 µM
same,LC50 (concentration giving 50% net cell death),SR,> 100 µM
same,TGI,SR,> 100 µM
same,GI50,MOLT-4,6.61 µM
same,LC50,MOLT-4,> 100 µM
same,TGI,MOLT-4,> 100 µM
same,GI50,EKVX,14.8 µM
same,LC50 (50% net cell kill),EKVX,77.6 µM
same,TGI,EKVX,33.9 µM
same,GI50,HOP-62,21.4 µM
same,LC50,HOP-62,> 100 µM
same,TGI,HOP-62,49 µM
same,GI50,HOP-92,12.3 µM
same,LC50 (50% net cell death),HOP-92,72.4 µM
same,TGI,HOP-92,29.5 µM
same,GI50,NCI-H322M,17 µM
same,LC50,NCI-H322M,81.3 µM
same,TGI,NCI-H322M,37.2 µM
same,GI50,NCI-H522,64.6 µM
same,LC50,NCI-H522,> 100 µM
same,TGI,NCI-H522,> 100 µM
same,GI50,HCT-15,36.3 µM
same,LC50,HCT-15,> 100 µM
same,TGI,HCT-15,> 100 µM
same,GI50,HT-29,22.9 µM
same,LC50,HT-29,> 100 µM
same,TGI,HT-29,51.3 µM
same,GI50,KM12,14.5 µM
same,LC50 (50% net cell kill),KM12,> 100 µM
same,TGI,KM12,40.7 µM
same,GI50,SF-539,18.2 µM
same,LC50,SF-539,70.8 µM
same,TGI,SF-539,35.5 µM
same,GI50,SNB-75,23.4 µM
same,LC50,SNB-75,> 100 µM
same,TGI,SNB-75,49 µM
same,GI50,LOX IMVI,43.7 µM
same,LC50,LOX IMVI,> 100 µM
same,TGI,LOX IMVI,> 100 µM
same,GI50,SK-MEL-2,42.7 µM
same,CC50,SK-MEL-2,> 100 µM
same,TGI,SK-MEL-2,> 100 µM
same,GI50,OVCAR-3,15.5 µM
same,CC50,OVCAR-3,> 100 µM
same,TGI,OVCAR-3,41.7 µM
same,GI50,OVCAR-5,20.4 µM
same,CC50,OVCAR-5,> 100 µM
same,TGI,OVCAR-5,47.9 µM
same,GI50,786-0,15.5 µM
same,CC50,786-0,75.9 µM
same,TGI,786-0,34.7 µM
same,GI50,ACHN,13.8 µM
same,CC50,ACHN,81.3 µM
same,TGI,ACHN,33.1 µM
same,GI50,CAKI-1,11.2 µM
same,CC50,CAKI-1,53.7 µM
same,TGI,CAKI-1,24.5 µM
same,GI50,UO-31,13.5 µM
same,CC50,UO-31,> 100 µM
same,TGI,UO-31,45.7 µM
same,GI50,NCI/ADR-RES,18.2 µM
same,CC50,NCI/ADR-RES,70.8 µM
same,TGI,NCI/ADR-RES,36.3 µM
same,GI50,[1],20 µM
same,CC50,[1],> 100 µM
same,TGI,[1],53.7 µM
same,GI50,BT-549,15.1 µM
same,CC50,BT-549,81.3 µM
same,TGI,BT-549,34.7 µM
